Results published in ChEMBL document CHEMBL2151030, “Improving the solubility of a new class of antiinflammatory pharmacodynamic hybrids, that release nitric oxide and inhibit cycloxygenase-2 isoenzyme” (Eur J Med Chem, 2012).
pIC50: −log10 of the molar value. Values after ≈ are worked out from the molar mass of the structure shown.

Legend:
[1] = target: T1, Prostaglandin G/H synthase 1 (Mus musculus) (UniProt P22437); test: Inhibition of COX1-mediated PGE2 production in mouse J774 cells at 10 uM preincubated for 15 mins measured after 30 mins by radioimmunoassay relative to control; assay type: cell-based
T1 sequence (whole entry): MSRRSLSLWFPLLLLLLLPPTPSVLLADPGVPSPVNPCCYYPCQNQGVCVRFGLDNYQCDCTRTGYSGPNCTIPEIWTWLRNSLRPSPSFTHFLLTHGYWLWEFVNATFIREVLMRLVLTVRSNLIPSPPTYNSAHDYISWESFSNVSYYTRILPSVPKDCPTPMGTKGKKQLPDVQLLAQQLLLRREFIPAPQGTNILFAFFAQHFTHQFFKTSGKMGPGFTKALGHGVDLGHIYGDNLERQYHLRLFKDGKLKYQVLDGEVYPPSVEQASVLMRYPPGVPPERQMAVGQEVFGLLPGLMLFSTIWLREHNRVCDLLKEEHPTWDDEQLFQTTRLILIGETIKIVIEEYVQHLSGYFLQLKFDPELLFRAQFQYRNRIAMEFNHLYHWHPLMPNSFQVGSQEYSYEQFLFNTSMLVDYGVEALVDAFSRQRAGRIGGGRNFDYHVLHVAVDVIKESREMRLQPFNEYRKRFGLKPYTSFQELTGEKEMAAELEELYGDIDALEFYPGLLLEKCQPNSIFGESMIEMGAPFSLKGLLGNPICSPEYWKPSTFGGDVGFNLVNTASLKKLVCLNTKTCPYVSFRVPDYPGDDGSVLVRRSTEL
Procedure, shortened: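 Murine J774 macrophages in DMEM with 10% FBS, glutamine, HEPES, pyruvate and antibiotics, adhered 2 h at 37 °C in 5% CO2. Medium was refreshed, cells were pretreated with compound for 15 min, then given 15 μM arachidonic acid for 30 min at 37 °C. PGE2 in supernatant was measured by RIA as % inhibition versus control, triplicate wells, mean of three experiments.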

J774 = test: Selectivity index, ratio of IC50 for COX1-mediated PGE2 production to IC50 for COX2-mediated PGE2 production in mouse J774 cells; assay type: cell-based
Procedure, shortened: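 Ratio of the COX-1 IC50 to the COX-2 IC50, both from PGE2 RIA in J774 cells. For COX-1, cells were given compound for 15 min, then 15 μM arachidonic acid for 30 min; lower concentrations (0.01–1 μM) were tested when warranted. For COX-2, cells were given LPS 10 µg/mL for 24 h with compound at 0.01–10 μM. IC50 came from a sigmoidal variable-slope fit.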

[2] = target: T2, Prostaglandin G/H synthase 2 (Mus musculus) (UniProt Q05769); test: Inhibition of COX2-mediated PGE2 production in LPS-induced mouse J774 cells by radioimmunoassay relative to control; assay type: cell-based; set-up: concentration or dose not given beside the values; conditions: concentration not given here
T2 sequence (whole entry): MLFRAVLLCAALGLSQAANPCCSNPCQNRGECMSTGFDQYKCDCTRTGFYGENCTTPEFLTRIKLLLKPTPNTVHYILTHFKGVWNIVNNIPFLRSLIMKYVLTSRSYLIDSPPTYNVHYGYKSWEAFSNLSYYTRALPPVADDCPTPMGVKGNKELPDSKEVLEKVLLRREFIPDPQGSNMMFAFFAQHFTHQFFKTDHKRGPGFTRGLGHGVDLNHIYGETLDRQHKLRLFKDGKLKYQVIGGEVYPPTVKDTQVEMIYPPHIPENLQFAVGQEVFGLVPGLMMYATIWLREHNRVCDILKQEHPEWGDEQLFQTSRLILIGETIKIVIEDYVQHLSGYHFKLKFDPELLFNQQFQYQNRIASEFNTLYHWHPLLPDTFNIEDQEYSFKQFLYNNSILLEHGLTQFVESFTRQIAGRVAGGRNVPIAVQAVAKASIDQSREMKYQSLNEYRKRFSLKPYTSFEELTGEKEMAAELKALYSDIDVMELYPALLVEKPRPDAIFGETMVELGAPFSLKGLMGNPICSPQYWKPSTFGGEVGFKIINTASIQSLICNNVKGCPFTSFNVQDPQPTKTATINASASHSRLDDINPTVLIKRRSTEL
Procedure, shortened: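 J774 cells, cultured as for the COX-1 assay, were stimulated 24 h with E. coli LPS (10 µg/mL) to induce COX-2, with or without compound at 0.01–10 μM. Supernatant PGE2 was measured by RIA as % inhibition versus control, triplicate wells, mean of three experiments. IC50 came from a sigmoidal variable-slope dose-response fit.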

[3] = target: T3, Prostaglandin G/H synthase 1 (Mus musculus, UniProt P22437); test: Inhibition of COX1-mediated PGE2 production in mouse J774 cells preincubated for 15 mins measured after 30 mins by radioimmunoassay; assay type: cell-based
T3 sequence (P22437 whole entry): T1 sequence (whole entry)
Procedure, shortened: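 Murine J774 macrophages in DMEM/10% FBS, adhered 2 h at 37 °C. […] Supernatant PGE2 measured by RIA. Triplicate wells, mean of three experiments; IC50 by sigmoidal variable-slope fit.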

[4] = target: T4, Prostaglandin G/H synthase 2 (Mus musculus, UniProt Q05769); test: Inhibition of COX2-mediated PGE2 production in LPS-induced mouse J774 cells by radioimmunoassay; assay type: cell-based
T4 sequence (Q05769 whole entry): T2 sequence (whole entry)
Procedure, shortened: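 J774 murine macrophages stimulated 24 h with E. coli LPS (10 µg/mL) to induce COX-2, with or without compound (0.01–10 μM). Supernatant PGE2 measured by RIA; percent inhibition against controls. Triplicate wells, mean of three experiments; IC50 from sigmoidal variable-slope fit.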

Mus musculus [5] = test: Analgesic activity in Swiss albino mouse assessed as reduction of acetic acid-induced writhing at 35.9 nmol/kg, po after 5 mins; assay type: functional; set-up: scale not given: the % may be the effect or the level left
Procedure, shortened: (§1)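 Male Swiss albino mice (23-25 g), standard diet and water ad libitum, 23 ± 1 °C, 12 h light/dark cycle. Test compound given orally; 0.6% acetic acid (10 mL/kg) injected ip. Stretching movements counted for 10 min, beginning 5 min after administration.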

[6] = Solubility of the compound in simulated gastric fluid without pepsin at pH 1.5 by HPLC analysis; assay type: physicochemical
Procedure, shortened: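 Compound from 20 mM DMSO stock diluted 1:100 into 0.05 M simulated gastric fluid without pepsin (pH 1.5 with HCl), duplicate wells on a solubility filter plate, shaken 90 min at 300 rpm. Seven-point calibration standards from 1 to 200 μM.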

Mus musculus [7] = test: Analgesic activity in Swiss albino mouse assessed as reduction of acetic acid-induced writhing at 71.8 nmol/kg, po after 5 mins; assay type: functional; set-up: scale not given: the % may be the effect or the level left; procedure, shortened: as §1
[8] = Solubility of the compound in PBS buffer at pH 7.4 by HPLC analysis; assay type: physicochemical
Procedure, shortened: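 20 mM DMSO stocks diluted 1:100 into 0.01 M PBS pH 7.4 in duplicate wells of a solubility filter plate, shaken 90 min at 300 rpm. Seven-point calibration standards from 1 to 200 μM.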

Aorta = test: Vasorelaxant activity in Wistar rat endothelium-denuded thoracic aortic ring assessed as inhibition of KCl-induced contractile tone in presence of guanylate cyclase inhibitor ODQ; assay type: functional, tissue-based
Procedure, shortened: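 Male normotensive Wistar rats (250–350 g); thoracic aortic rings, endothelium removed by rubbing, removal confirmed by <10% relaxation to ACh (10 µM) in KCl (30 mM)-contracted rings. ODQ 1 µM incubated after confirmation; rings contracted with KCl 30 mM, then 3-fold increasing compound concentrations (1 nM–10 µM). Isometric tension; pIC50 from half reduction of KCl tone; mean ± SE, 6–10 experiments.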

Mus musculus [9] = test: Analgesic activity in Swiss albino mouse assessed as reduction of acetic acid-induced writhing at 81.6 nmol/kg, po after 5 mins; assay type: functional; set-up: scale not given: the % may be the effect or the level left; procedure, shortened: as §1
Rattus norvegicus [10] = test: Antiinflammatory activity in rat assessed as reduction of carrageenan-induced oedema in right hind paw at 40 mg/kg, po after 4 hrs post carrageenan-challenge; assay type: functional; set-up: scale not given: the % may be the effect or the level left
Procedure, shortened: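 Sprague-Dawley or Wistar rats (150-200 g). Carrageenan injected intraplantar; oral treatment with test compound or CMC vehicle. Right hind paw volume measured 4 h after carrageenan and compared with saline- and carrageenan-treated controls.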

Mus musculus [11] = test: Analgesic activity in Swiss albino mouse assessed as reduction of acetic acid-induced writhing at 84 nmol/kg, po after 5 mins; assay type: functional; set-up: scale not given: the % may be the effect or the level left; procedure, shortened: as §1
Rattus norvegicus [12] = test: Antiinflammatory activity in rat assessed as reduction of carrageenan-induced paw pressure at 40 mg/kg, po after 45 mins post carrageenan-challenge; assay type: functional; set-up: scale not given: the % may be the effect or the level left
Procedure, shortened: (§2)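 Rats (Sprague-Dawley or Wistar, 150-200 g) received intraplantar carrageenan 4 h before testing, then oral compound or CMC vehicle. Paw-pressure threshold read before treatment and at 15, 30, 45 and 60 min after treatment, compared with saline and carrageenan controls.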

Rattus norvegicus [13] = test: Antiinflammatory activity in rat assessed as reduction of carrageenan-induced paw pressure at 40 mg/kg, po after 30 mins post carrageenan-challenge; assay type: functional; set-up: scale not given: the % may be the effect or the level left; procedure, shortened: as §2
Mus musculus [14] = test: Analgesic activity in Swiss albino mouse assessed as reduction of acetic acid-induced writhing at 40.8 nmol/kg, po after 5 mins; assay type: functional; set-up: scale not given: the % may be the effect or the level left; procedure, shortened: as §1
Rattus norvegicus [15] = test: Antiinflammatory activity in rat assessed as reduction of carrageenan-induced paw pressure at 40 mg/kg, po after 15 mins post carrageenan-challenge; assay type: functional; set-up: scale not given: the % may be the effect or the level left; procedure, shortened: as §2
Rattus norvegicus [16] = test: Antiinflammatory activity in rat assessed as reduction of carrageenan-induced paw pressure at 40 mg/kg, po after 60 mins post carrageenan-challenge; assay type: functional; set-up: scale not given: the % may be the effect or the level left; procedure, shortened: as §2

Compound | inhibition [1] [%] | inhibition [2] [%] | pIC50 [3] | pIC50 [4] | solubility [6] [µM] | solubility [8] [µM] | pIC50 (Aorta) | Ratio IC50 (J774) | Activity (Mus musculus [5]) [%] | Activity (Mus musculus [7]) [%] | Activity (Mus musculus [9]) [%] | Activity (Rattus norvegicus [10]) [%] | Activity (Mus musculus [11]) [%] | Activity (Rattus norvegicus [12]) [%] | Activity (Rattus norvegicus [13]) [%] | Activity (Mus musculus [14]) [%] | Activity (Rattus norvegicus [15]) [%] | Activity (Rattus norvegicus [16]) [%]
Cc1c(C(N)C(=O)OCCCCO[N+](=O)[O-])cc(-c2ccc(S(C)(=O)=O)cc2)n1-c1ccc(F)cc1 (centres undefined) | 1 | 82 | < 5.00 | – | > 200 | 70.8 (≈ 36.8 µg/mL) | 5.81 | > 10 | 26.9 | 40.7 | – | – | – | – | – | – | – | –
Cc1c(C(N)C(=O)OCCCCO)cc(-c2ccc(S(C)(=O)=O)cc2)n1-c1cccc(F)c1 (centres undefined) | 23 | 100 | < 5.00 | 5.82 | – | – | – | > 6.67 | – | – | – | – | – | – | – | – | – | –

Further lines, with some results ahead:

inhibition [1] [%] | inhibition [2] [%] | pIC50 [3] | pIC50 [4] | solubility [6] [µM] | solubility [8] [µM] | pIC50 (Aorta) | Compound | Ratio IC50 (J774) | Activity (Mus musculus [5]) [%] | Activity (Mus musculus [7]) [%] | Activity (Mus musculus [9]) [%] | Activity (Rattus norvegicus [10]) [%] | Activity (Mus musculus [11]) [%] | Activity (Rattus norvegicus [12]) [%] | Activity (Rattus norvegicus [13]) [%] | Activity (Mus musculus [14]) [%] | Activity (Rattus norvegicus [15]) [%] | Activity (Rattus norvegicus [16]) [%]
5 | 100 | < 5.00 | 5.82 | – | – | – | Cc1c(C(N)C(=O)OCCCO[N+](=O)[O-])cc(-c2ccc(S(C)(=O)=O)cc2)n1-c1cccc(F)c1 (centres undefined) | > 6.62 | – | – | – | – | – | – | – | – | – | –
30 | 79 | < 5.00 | 5.92 | – | – | – | Cc1c(C(N)C(=O)OCCCO)cc(-c2ccc(S(C)(=O)=O)cc2)n1-c1cccc(F)c1 (centres undefined) | > 8.4 | – | – | – | – | – | – | – | – | – | –
– | – | – | – | < 1 | 1.1 (≈ 0.54 µg/mL) | – | Cc1c(CC(=O)OCCCO[N+](=O)[O-])cc(-c2ccc(S(C)(=O)=O)cc2)n1-c1cccc(F)c1 | – | – | – | 26.4 | 35 | 71.2 | 40 | 41 | 23.3 | 40 | 17
